Rpn11 block: blocks the human proteasome subunit Rpn11. 360,000 compounds, 0.59% hits. human 26S proteasome, Ub4-pepOG fluorescence polarization; 20S core pre-blocked with epoxomicin. inhibition, % at 20 µM. O00487;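 active means inhibition at 20 µM, scaled to each plate's controls, above about 33%, limit read from the data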
Target sequence (O00487 whole entry, looked up): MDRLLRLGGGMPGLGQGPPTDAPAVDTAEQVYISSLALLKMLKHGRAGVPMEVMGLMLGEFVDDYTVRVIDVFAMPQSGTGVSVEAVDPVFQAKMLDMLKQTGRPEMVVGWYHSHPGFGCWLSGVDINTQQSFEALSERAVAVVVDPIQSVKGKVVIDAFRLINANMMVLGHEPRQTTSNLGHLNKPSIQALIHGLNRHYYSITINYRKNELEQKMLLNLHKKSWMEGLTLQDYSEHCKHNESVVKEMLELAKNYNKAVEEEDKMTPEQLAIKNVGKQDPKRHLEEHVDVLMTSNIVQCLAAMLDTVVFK
STEP block: blocks human striatal-enriched tyrosine phosphatase. P54829. recombinant STEP, OMFP fluorogenic substrate, fluorescence. inhibition, % at 20 µM. 360,000 compounds, 0.25% hits;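 active means inhibition at 20 µM, scaled per plate between control wells, above about 37%, limit read from the data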;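 further: 0% = DMSO with enzyme and substrate and 100% = substrate only without enzyme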
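Material: STEP (striatal-enriched tyrosine phosphatase) enzyme, cell-free | Medium: 50 mM Bis-Tris pH 6.0 with 2.5 mM DTT and 0.005% Tween 20 | Read-out: Percent inhibition scaled to no-enzyme and uninhibited-enzyme controls, plate-pattern corrected | Signal: Fluorescence read at 480 nm ex / 540 nm em | Times: 20 min reaction, room temperature, in the dark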
Scp-1 inhibitor: Scp-1 (human) phosphatase inhibition; Q9GZU7; Recombinant Scp1, phosphopeptide, malachite green phosphate absorbance; inhibition, % at 20 µM; 340,000 compounds, 0.88% hits;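 active means inhibition above about 50% at 20 µM, limit read from the data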;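 further: plate controls were DMSO wells with enzyme for no effect and wells lacking enzyme for full effect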
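Test system: SCP-1 phosphatase catalytic domain, residues 76-261 | Compound dosing: One concentration, 20 µM, with 1.0% DMSO | Schedule: 45 min room-temperature reaction, 5 min colour, 30 min stabiliser | Detection: Absorbance at 630 nm | Read-out basis: % inhibition of SCP-1 phosphate liberation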
SUMO1-SIM PPI: SUMO1-SIM interaction modulation. 360,000 compounds, 0.33% hits. SUMO1 binding to a labelled peptide, TR-FRET, 1 h. P63165. inhibition, % at 20 µM; in the data active means inhibition above about 37%
Target sequence (P63165 whole entry, looked up): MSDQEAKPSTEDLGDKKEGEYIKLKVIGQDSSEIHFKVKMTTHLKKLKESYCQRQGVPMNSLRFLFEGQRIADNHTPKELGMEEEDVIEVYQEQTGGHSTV
LMPTP block: LMPTP (human) inhibition; P24666; recombinant LMPTP-A, OMFP fluorogenic substrate, fluorescence intensity; inhibition, % at 20 µM; 360,000 compounds, 0.22% hits;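 active means compounds that cut the enzyme signal by at least half of the control window in the single-dose screen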;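 further: plate controls were DMSO wells with enzyme plus substrate for no effect and substrate without enzyme for full effect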
Target sequence (P24666 whole entry, looked up): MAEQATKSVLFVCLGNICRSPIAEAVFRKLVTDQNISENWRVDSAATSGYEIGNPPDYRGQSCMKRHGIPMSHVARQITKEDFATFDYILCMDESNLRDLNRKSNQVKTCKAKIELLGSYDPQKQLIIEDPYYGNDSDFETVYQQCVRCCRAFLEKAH
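Buffer or medium: Bis-Tris pH 6.0, DTT, detergent; Assay system: LMPTP-A enzyme; Quantity: 0.625 nM enzyme; Detection: endpoint fluorescence intensity; Times: 50 min dark incubation at room temperature; Controls: substrate-only low control, DMSO enzyme-plus-substrate high control; Doses: single 20 µM dose; Read-out: percent inhibition versus substrate-only and uninhibited controls; Reagent: 400 µM OMFP.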
DNMT1 inh: blocks human DNA methyltransferase DNMT1. P26358. DNMT1 molecular beacon, Hinp1I cleavage, fluorescence. inhibition (reported as % activation of signal), % at 10 µM. 360,000 compounds, 0.83% hits. AID 588458; in the data active means inhibition above about 50%
STEP inh conf: STEP (human) phosphatase inhibition, single concentration confirmation; AID 623866; recombinant STEP, OMFP fluorogenic substrate, fluorescence; shares compounds with STEP block; 520 compounds, 32% hits; inhibition, % at 20 µM; call rule not given here;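 further: 0% = enzyme with substrate plus DMSO and 100% = substrate without enzyme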
Numbers without * were called inactive; · = no result given. Rows were chosen to be rich in hits. Some 2.3% of all compounds tested hit in one or more screens of this group.

SMILES	Rpn11 block	STEP block	Scp-1 inhibitor	SUMO1-SIM PPI	LMPTP block	DNMT1 inh	STEP inh conf
COc1ccc(N2C(=O)CSC23C(=O)Nc2ccccc23)cc1OC (stereo unspecified)	-2	48*	0	6	3	-4	8
NS(=O)(=O)c1ccccc1	-1	68*	-4	1	-2	2	47*
COc1ccccc1NC(=O)CCS(=O)(=O)c1ccc2c(c1)NC(=O)C(C)S2 (stereo unspecified)	-3	62*	-9	0	-1	1	1
CN(C)C(=S)NC(=S)Nc1ccc2ccccc2c1	2	-4	-3	-3	3	-9	·
Cc1ccccc1/C=N/Nc1nc2ccccc2c(=O)n1O	-9	76*	-8	-5	1	1	20
CNC(=O)C1CCN(S(=O)(=O)c2c(C)noc2/C=C/c2ccc(C)cc2)CC1	-1	4	-5	-10	0	6	·
O=C(Nc1oc2ccccc2c(=O)c1-c1ccccc1)c1ccco1	4	1	·	6	-2	3	·
Cc1ccc(C)c(NC(=O)c2cccc(Oc3ccc([N+](=O)[O-])cc3Cl)c2)c1	13	77*	-8	-3	14	-2	18
CC(=O)c1c(C)[nH]c(C(=O)OCC(=O)Nc2cccc(S(=O)(=O)N(C)C)c2)c1C	0	-1	1	4	0	1	·
O=C(Nc1ccc(C(=O)N2CCCCC2)cc1)c1cccs1	-8	68*	-7	-17	2	7	4
O=C1Nc2ccccc2Nc2ccc([N+](=O)[O-])cc21	-2	-1	-5	-29	3	-24	·
O=C(Nc1nc2ccccc2s1)c1cc(-c2ccco2)nc2ccccc12	-3	1	4	13	0	8	·
O=C(Nc1ccc(OC(F)(F)F)cc1)C1CCCN(S(=O)(=O)c2cccnc2)C1 (stereo unspecified)	0	39*	-3	1	1	-1	3
CC(C)OCCCNC(=O)CN1C(=O)COc2ccc(S(=O)(=O)N3CCCCCC3)cc21	4	-2	-4	-3	0	-2	·
Cc1ccc(C(=O)N/N=C\c2ccc(-c3ccc([N+](=O)[O-])cc3)o2)cn1	-12	60*	1	24	33	0	0
O=C(CCC(=O)NCCCc1ccccc1)NCCCc1ccccc1	-9	119*	-3	0	-2	-1	15
Cc1ccccc1COc1cccc(/C=N/NC(=O)c2nnn(-c3nonc3N)c2C)c1	-2	91*	-3	1	36	7	0
Cc1ccc(S(=O)(=O)N2CCCCC2)cc1NC(=O)c1ccc(=O)[nH]c1	-2	54*	·	12	54*	10	66*
COc1cc(/C=C2/C(=O)NN(c3cccc(C)c3)C2=O)cc([N+](=O)[O-])c1O	5	51*	40	10	43	58*	45*
Cc1c(C)n(CC(O)CN2CCCCC2)c2ccccc12 (stereo unspecified)	5	0	-2	0	0	2	·
CCOc1ccccc1-c1noc(CCC(=O)NC2CCCCC2)n1	0	92*	-1	-1	1	-1	-1
N#Cc1cc2cc3c(cc2nc1Cl)OCCO3	36	49*	·	11	22	-6	20
CC(=O)c1cccc(N2C(=O)CC(N3CCN(S(=O)(=O)c4ccc(Cl)cc4)CC3)C2=O)c1 (stereo unspecified)	6	-3	-12	1	-1	1	·
O=C(O)c1ccccc1C(=O)NCC(O)c1ccccc1 (stereo unspecified)	1	91*	-13	6	-1	-1	-4
O=C(COC(=O)c1cccs1)NC1CCCC1	-3	-1	-3	4	0	2	·
SMILES	Rpn11 block	STEP block	Scp-1 inhibitor	SUMO1-SIM PPI	LMPTP block	DNMT1 inh	STEP inh conf
O=C(N/N=C/c1ccccn1)c1ccc(Br)cc1	29	72*	-12	-6	-1	1	3
COc1ccc(N2CCN(C(c3cccs3)C(C)NC(=O)C(=O)N3CCCC3)CC2)cc1 (stereo unspecified)	-3	60*	-7	-5	0	-4	14
Cc1c(N)c(C(C)(C)C)cc(C(C)(C)C)c1[N+](=O)[O-]	-2	-3	-5	3	2	10	·
CCN1CCN(c2nc(C)nc3c2sc(=S)n3C)CC1	1	93*	-4	1	3	-1	-10
CCOC(=O)N1CCC(N(CCN(C)C)C(=S)Nc2ccccc2OCC)CC1	-1	45*	9	-3	-5	0	22
COc1ccc(N2C3=C(C(=O)CC(C)(C)C3)C(c3ccccc3OC)C3=C2CC(C)(C)CC3=O)cc1	0	0	-10	-7	1	-8	·
COc1ccc(NC(=O)C2CCN(S(=O)(=O)c3cn(C)nc3C)CC2)cc1	-5	2	-6	1	0	0	·
O=S(=O)(NCCC1=CCCCC1)c1ccc(OC(F)(F)F)cc1	-7	-2	-2	7	3	5	·
O=C(CN(C(=O)CCC(=O)Nc1nccs1)c1cccc(F)c1)NCCc1ccccc1	-3	0	0	2	0	0	·
O=[N+]([O-])c1ccc(C(O)CN2CCOCC2)cc1 (stereo unspecified)	5	-1	-9	-12	-1	0	·
Cc1occc1-c1nnc(SCC(=O)NC2CCC(C)CC2)o1 (stereo unspecified)	-3	-1	-5	4	0	5	·
Cc1nc2ccccc2c2ncccc12	6	-1	-7	7	2	6	·
CC1(C)CC(=O)C=C(NNC(=O)c2ccc(N)cc2)C1	13	120*	0	-1	-1	2	6
O=C(N/N=C/c1cccnc1)c1ccc(NC(=O)c2ccc(Cl)cc2)cc1	6	53*	3	18	9	19	11
O=C(O)c1cc(-c2cc3ccccc3o2)nn1-c1ccccc1	20	9	-3	0	0	6	·
Cc1ccc(S(=O)(=O)NCC(=O)N2CCN(c3ccc(F)cc3)CC2)cc1	-3	40*	-4	-2	-2	1	-3
CN(/N=C/c1cccnc1)C1=NS(=O)(=O)c2ccccc21	0	-2	-8	11	-2	-4	·
CC1CC(C)CN(C(=O)COC(=O)CCCN2C(=O)c3cccc4cccc(c34)C2=O)C1 (stereo unspecified)	-4	1	-5	-26	0	-4	·
CCN(CC(O)Cn1c2ccccc2c2ccccc21)S(=O)(=O)c1ccc(C)cc1 (stereo unspecified)	5	0	-8	0	4	-14	·
CCOC(=O)N1CCC(N(CCN(C)C)C(=S)Nc2ccc(Oc3ccccc3)cc2)CC1	-4	92*	5	1	-2	0	61*
